# Screens: PubChem BioAssay, Broad Institute
# FGF22 binding: shifts melting point of recombinant human FGF22; recombinant FGF22 thermal shift, SYPRO orange fluorescence; percent of sucrose octasulfate shift, DMSO zero; activity (Tm shift, normalised), % at 9.99 µM; 340,000 tested, 1.5% active;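 active = mean Tm shift, scaled 0 neutral to 100 positive control, at about 1.3% or above, every replicate too, limit read from the data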
# Target sequence (Q9HCT0 whole entry, looked up): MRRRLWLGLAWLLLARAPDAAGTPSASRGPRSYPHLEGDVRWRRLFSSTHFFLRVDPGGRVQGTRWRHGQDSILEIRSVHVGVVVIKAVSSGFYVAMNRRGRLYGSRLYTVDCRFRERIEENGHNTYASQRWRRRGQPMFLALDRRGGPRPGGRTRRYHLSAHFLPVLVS
# SIRT5 block: sirtuin-5 (human) deacylase inhibition. Q9NXA8. Purified SirT5, succinyl-peptide AMC, trypsin-coupled fluorescence. inhibition, % at 15 µM. 330,000 tested, 1.1% active. AID 652115; in the data active = inhibition above about 15%
# Target sequence (Q9NXA8 whole entry, looked up): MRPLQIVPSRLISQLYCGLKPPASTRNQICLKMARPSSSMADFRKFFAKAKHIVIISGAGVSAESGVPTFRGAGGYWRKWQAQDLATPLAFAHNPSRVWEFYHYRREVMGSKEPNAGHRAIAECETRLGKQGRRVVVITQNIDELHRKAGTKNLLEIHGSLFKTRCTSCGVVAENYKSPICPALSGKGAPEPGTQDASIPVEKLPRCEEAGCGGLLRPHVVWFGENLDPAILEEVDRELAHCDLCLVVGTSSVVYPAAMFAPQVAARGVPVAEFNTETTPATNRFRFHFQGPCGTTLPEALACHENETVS
# PGC1a acetyl inh: modulators of PGC1a acetylation | 350,000 tested, 0.17% active | AID 651687 | inhibition, % at 15.6 µM | U2OS PGC1a acetylation, AlphaScreen anti-acetyl-lysine; with virally co-expressed GCN5 acetyltransferase;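 active = every replicate shows inhibition of at least 40%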;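 also: 0% = neutral control wells and 100% = positive control wells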
# ERAP1 HTS inh: inhibitors of human ERAP1 aminopeptidase; Q9NZ08; recombinant ERAP1, Leu-AMC fluorescence, 60 min; inhibition, % at 10.7 µM; 340,000 tested, 0.15% active;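 active = mean replicate inhibition of at least 30%, or all replicates individually reaching that 30% level; inactive = mean below 30% and not every replicate reaching it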;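 also: 0% = neutral control wells and 100% = L-leucinethiol positive control wells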
# FN deposit inh: fibronectin deposition inhibition. 350,000 tested, 0.086% active. AID 743247. AH1F fibroblasts, Alexa488-fibronectin deposition fluorescence, overnight. inhibition, % at 12.6 µM;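 active = mean inhibition across replicates of 30% or more, regardless of how many single replicates reach that level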;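 also: positive control wells lacked labelled fibronectin entirely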
#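 Assay system: AH1F fibroblast monolayer, labelled fibronectin deposition. Amount: 10000 cells per well. Also added: labelled fibronectin 24 nM. Compound: single-point pinned compound. Incubation: cell attachment 1 h, compound and FN exposure overnight. Detection: fluorescence after three HBSS washes, excitation 485 nm, emission 525 nm. Read-out: inhibition of fibronectin deposition signal.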
# The depositor's hits bear a star; / = no result given; ! = not active in a repeat. This is a sample that favours compounds with a hit; in the whole collection about 2.2% have one here.
SMILES,FGF22 binding,SIRT5 block,PGC1a acetyl inh,ERAP1 HTS inh,FN deposit inh
C[C@@H]1CN([C@H](C)CO)C(=O)c2cc(-c3ccccc3F)cnc2O[C@@H]1CN(C)Cc1ccccc1,0,-3,-5,-1,0
CS(=O)(=O)N1CCN=C1SCc1ccc(Br)cc1,0,-2,0,-4,-1
O=C(CC1CC1)N[C@@H]1CC[C@@H](CCNS(=O)(=O)c2ccc(Cl)cc2)O[C@H]1CO,0,-1,-17,-3,-5
CCCCN(CCCC)C(=O)CN(C)S(=O)(=O)c1ccc2c(c1)n(C)c(=O)c(=O)n2C,0,5,7,0,/
CCCNC(=O)[C@@H]1[C@@H](CO)[C@@H]2Cn3c(cccc3=O)[C@@H]2N1C(=O)CC1CC1,0,-3,4,-2,/
CO[C@H]1CN(C)C(=O)c2cc(NC(=O)Nc3c(C)noc3C)ccc2OC[C@@H](C)N(C)C[C@H]1C,0,-6,-13,1,-1
CCOC(=O)c1nn(-c2ccccc2)cc1O,0,28*,/,-4,0
CCC(=O)N1C[C@@H](C)[C@@H](OC)CN(C)C(=O)c2cc(NC(=O)CC(F)(F)F)ccc2OC[C@@H]1C,0,21*,1,-3,3
COc1ccc(CN(C)C[C@@H]2Oc3ccc(NC(=O)Nc4ccccc4)cc3C(=O)N([C@@H](C)CO)C[C@H]2C)cc1,0,4,0,-4,/
Cc1c(NC(=O)c2ccc(N(C)S(=O)(=O)c3ccccc3)cc2)c(=O)n(-c2ccccc2)n1C,43*,-1,-2,0,-2
Cc1nc(C(F)(F)F)c(C(=O)N/N=C(\N)c2cccnc2)s1,43*,0,-2,0,12
C[C@H](CO)N1C[C@H](C)[C@@H](CN(C)Cc2ccccc2C(F)(F)F)OCc2ccccc2-c2ccccc2C1=O,-1,30*,-2,-2,/
COc1ccccc1S(=O)(=O)N[C@H]1CC[C@@H](CCNC(=O)C2CCOCC2)O[C@@H]1CO,0,1,-2,2,/
Cc1noc(NS(=O)(=O)c2ccc(NC(=O)/C=C/c3ccc(C(C)C)cc3)cc2)c1C,1.4*,10,-4,3,/
COc1ccc(CN2CCN(CCCc3ccccc3)C(CCO)C2)c(OC)c1 (stereo not given),0,18*,/,-3,-16
COc1cccc(N2CC(C(=O)Nc3nnc(SCC(=O)N4CCCC4)s3)CC2=O)c1 (stereo not given),0,17*,3,4,-6
COc1ccc(S(=O)(=O)Nc2ccc3c(c2)C(=O)N([C@@H](C)CO)C[C@H](C)[C@H](CN(C)S(=O)(=O)c2ccc(OC)cc2)OCCCC[C@H](C)O3)cc1,15*,/,-2,/,-5
CS(=O)(=O)Nc1ccc2c(c1)[C@@H]1C[C@@H](CC(=O)NC3CCCC3)O[C@H](CO)[C@@H]1O2,0,-2,1,-3,/
Clc1ccc(CNc2ncnc3[nH]ncc23)c(Cl)c1,43*,/,6,4,-6
Cc1noc(C)c1NC(=O)Nc1ccc2c(c1)C(=O)N([C@@H](C)CO)C[C@@H](C)[C@@H](CN(C)C(=O)Nc1cccc3ccccc13)OCCCC[C@@H](C)O2,0,/,6,/,-2
COc1ccccc1NC(=O)N1CCCCN2[C@@H](CO)[C@H](c3ccc(C#CC4CCCC4)cc3)[C@@H]2C1,-1,17*,-16,1,/
COc1ccc(N2CCN(C(=O)CCc3cc(OC)c(OC)c(OC)c3)CC2)cc1,0,-8,2,-7,4
C=CCC1c2cccc(C(=O)O)c2C(=O)N1c1cccc(C)c1 (stereo not given),0,-1,13,-5,/
O=C1CCC/C(=N/Nc2ccc(Cl)cc2)C1,44*,-4,13,0,6
COc1ccc(NC(=O)N(C)C[C@H]2Oc3c(NS(=O)(=O)c4ccc(OC)cc4)cccc3C(=O)N([C@@H](C)CO)C[C@H]2C)cc1,0,1,13,-1,/
SMILES,FGF22 binding,SIRT5 block,PGC1a acetyl inh,ERAP1 HTS inh,FN deposit inh
CCOC(=O)c1cc(=O)nc(N)s1,43*,/,5,0,13
O=C(O)C[C@H]1CC[C@H](NC(=O)Nc2ccccc2)[C@@H](CO)O1,0,-3,-1,-2,3
O=C(C1CCC1)N1CC[C@@H]2[C@H]1c1cc(-c3cccc(F)c3)ccc1N[C@@H]2CO,/,/,-22,/,10
O=C(C[C@H]1C[C@@H]2c3cc(NC(=O)Nc4ccccc4)ccc3O[C@@H]2[C@@H](CO)O1)NCc1cccnc1,0,/,0,/,-3
O=C(/C=C/c1cccc([N+](=O)[O-])c1)c1ccc([N+](=O)[O-])o1,0,/,/,-2,-11
C[C@@H]1CN([C@H](C)CO)C(=O)Cc2cc(NC(=O)Nc3ccc4c(c3)OCO4)ccc2O[C@H]1CN(C)CC1CCCCC1,-1,17*,-11,2,/
CC(C)NC(=O)N(C)C[C@H]1Oc2ncc(C#CC3CCCC3)cc2C(=O)N([C@@H](C)CO)C[C@@H]1C,0,6,13,4,-8
Cc1ccc(NC(=O)COC(=O)c2cc(Cl)ccc2[N+](=O)[O-])c(C)c1,0,0,/,-3,30*
CN(C)C(=O)C[C@@H]1C[C@H]2c3cc(NS(=O)(=O)c4ccc(F)cc4)ccc3O[C@H]2[C@@H](CO)O1,0,/,3,/,-3
O=C(CN1C(=O)/C(=C\c2ccco2)SC1=S)Nc1ccc(O)cc1C(=O)O,/,49*,51,14,2
COc1ccc(C)cc1-n1nnnc1SCC(=O)c1ccc2c(c1)OCCO2,/,/,0,/,0
CSc1cccc(N2CC(C(=O)NCCN3C(=O)S/C(=C\c4cccnc4)C3=O)CC2=O)c1 (stereo not given),0,-1,75*,2,2
CCCN(C)C[C@@H]1Oc2cc(-c3cccc(C#N)c3)ccc2S(=O)(=O)N([C@H](C)CO)C[C@@H]1C,0,8,-5,-2,-9
C[C@H](CO)N1C[C@H](C)[C@H](CN(C)C(=O)CCC(F)(F)F)OCCCC[C@H](C)Oc2ccc(NS(=O)(=O)c3cn(C)cn3)cc2C1=O,0,3,-8,4,/
O=C(N[C@H]1C=C[C@H](CC(=O)N2CCOCC2)O[C@H]1CO)c1ccccn1,-1,29*,-4,0,-1
O=C(CCN1C(=O)/C(=C\c2ccco2)SC1=S)Nc1ccc(C(=O)O)c(O)c1,0,57*,/,0,-5
COc1ccc(S(=O)(=O)N2C[C@H](O)COC[C@H]3O[C@H](CC(=O)N(C)C)CC[C@@H]32)cc1,0,-1,2,-1,-2
CCNC(=O)C[C@H]1CC[C@H]2[C@@H](COC[C@H](O)CN2Cc2ccncc2)O1,0,/,0,/,4
CCCOc1ccc(N/C=C/C(=O)c2ccc(OC)c(OC)c2)cc1,0,17*,-2,-2,-3
CCc1ccc(C(=O)CN(C#N)c2nc(C)cc(C)n2)cc1,/,4,49*,2,0
